# Measured values reported in ChEMBL document CHEMBL3286128 (J Med Chem, 2014).
# The source made the active and inactive calls. The calls are words filed in the database; no cut-off is given here.
# Columns and labels:
# [1] = test system: Human immunodeficiency virus 1; assay: Antiviral activity against HIV-1 harboring wild type integrase infected in human HOS cells pretreated with compound for 3 hrs by single-round HIV-1 infectivity assay in presence of 10% fetal bovine serum; assay type: functional, organism-based; conditions: Human immunodeficiency virus 1, HOS
# How it was run: (§1)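 VSV-g-pseudotyped single-round HIV-1 luciferase vector (WT or mutant IN) made in 293T cells by calcium phosphate transfection, supernatant harvested at 48 h. HOS cells were seeded the day before, then pretreated with compound, 11 serial dilutions from 10 μM to 0.0005 μM, at 37 °C for 3 h. Virus was added and cells kept 48 h at 37 °C. Luciferase was read and normalised to infectivity without compound.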
# [2] = test system: Human immunodeficiency virus 1; assay: Antiviral activity against HIV-1 harboring wild type integrase infected in human HOS cells pretreated with compound for 3 hrs by single-round HIV-1 infectivity assay in presence of 5% fetal bovine serum; assay type: functional, organism-based; conditions: Human immunodeficiency virus 1, HOS; how it was run: as §1
# [3] = molecular target: Human immunodeficiency virus type 1 reverse transcriptase (Human immunodeficiency virus 1) (UniProt Q72547); assay: Inhibition of HIV-1 DNA-dependent DNA polymerase activity of reverse transcriptase after 60 mins by agarose gel electrophoresis
# [4] = Retention time of the compound by HPLC analysis; assay type: physicochemical
# How it was run: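 Preparative HPLC run as a linear gradient of solvent B over 30 min, starting at 30% B and ending at 70% or 80% B depending on the compound. Retention time was taken at elution.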
# [5] = test system: Human immunodeficiency virus 1; assay: Ratio of EC50 for raltegravir-resistant HIV-1 harboring integrase Y143R mutant infected in human HOS cells to EC50 for HIV-1 harboring integrase wild type integrase infected in human HOS cells; assay type: functional
# [6] = test system: Human immunodeficiency virus 1; assay: Ratio of EC50 for INSTI-resistant HIV-1 harboring integrase G118R mutant infected in human HOS cells to EC50 for HIV-1 harboring integrase wild type integrase infected in human HOS cells; assay type: functional
# [7] = test system: Human immunodeficiency virus 1; assay: Ratio of EC50 for INSTI-resistant HIV-1 harboring integrase R263K mutant infected in human HOS cells to EC50 for HIV-1 harboring integrase wild type integrase infected in human HOS cells; assay type: functional
# [8] = molecular target: Human immunodeficiency virus type 1 reverse transcriptase (Human immunodeficiency virus 1) (UniProt Q72547); assay: Inhibition of HIV-1 reverse transcriptase RNase H activity-mediated -8 cleavage assessed as retention of -17 cleavage after 10 to 15 mins by agarose gel electrophoresis
# [9] = test system: Human immunodeficiency virus 1; assay: Antiviral activity against raltegravir-resistant HIV-1 harboring integrase Y143R mutant infected in human HOS cells pretreated with compound for 3 hrs by single-round HIV-1 infectivity assay; assay type: functional, organism-based; conditions: Human immunodeficiency virus 1, HOS
# [10] = molecular target: T1, Human immunodeficiency virus type 1 integrase (Human immunodeficiency virus 1, UniProt Q7ZJM1); assay: Inhibition of strand transfer activity of HIV-1 integrase using [gamma-32P]-labeled DNA as substrate
# How it was run: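 Gel-based assay with radiolabelled oligonucleotide substrate and Mg2+ cofactor, measuring strand transfer by recombinant HIV-1 integrase. IC50 determined.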
# [11] = test system: Human immunodeficiency virus 1; assay: Antiviral activity against INSTI-resistant HIV-1 harboring integrase G118R mutant infected in human HOS cells pretreated with compound for 3 hrs by single-round HIV-1 infectivity assay; assay type: functional, organism-based; conditions: Human immunodeficiency virus 1, HOS; how it was run: as §1
# [12] = test system: Human immunodeficiency virus 1; assay: Antiviral activity against HIV-1 harboring wild type integrase infected in human HOS cells pretreated with compound for 3 hrs by single-round HIV-1 infectivity assay; assay type: functional, organism-based; conditions: Human immunodeficiency virus 1, HOS
# [13] = test system: Human immunodeficiency virus 1; assay: Antiviral activity against raltegravir-resistant HIV-1 harboring integrase G140S/Q148H double mutant infected in human HOS cells pretreated with compound for 3 hrs by single-round HIV-1 infectivity assay; assay type: functional, organism-based; conditions: Human immunodeficiency virus 1, HOS
# [14] = Selectivity index, ratio of CC50 for human HOS cells to EC50 for HIV-1 harboring wild type integrase infected in human HOS cells; assay type: toxicity, cell-based; conditions: read-out: Ratio CC50/EC50
# How it was run: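 HOS cells were exposed to compound and viability was read as ATP level by luciferase reporter. SI is CC50 divided by WT-vector EC50.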
# [15] = molecular target: T1, Human immunodeficiency virus type 1 integrase
# HOS = assay: Cytotoxicity against human HOS cells assessed as ATP level by luciferase reporter assay; assay type: cell-based
# How it was run: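 HOS cells were exposed to compound and viability was read as ATP level by luciferase reporter. […] SI is CC50 divided by WT-vector EC50.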
# [16] = test system: Human immunodeficiency virus 1; assay: Ratio of EC50 for raltegravir-resistant HIV-1 harboring integrase G140S/Q148H double mutant infected in human HOS cells to EC50 for HIV-1 harboring integrase wild type integrase infected in human HOS cells; assay type: functional
# [17] = test system: Human immunodeficiency virus 1; assay: Antiviral activity against raltegravir-resistant HIV-1 harboring integrase N155H mutant infected in human HOS cells pretreated with compound for 3 hrs by single-round HIV-1 infectivity assay; assay type: functional, organism-based; conditions: Human immunodeficiency virus 1, HOS
# [18] = test system: Human immunodeficiency virus 1; assay: Antiviral activity against INSTI-resistant HIV-1 harboring integrase R263K mutant infected in human HOS cells pretreated with compound for 3 hrs by single-round HIV-1 infectivity assay; assay type: functional, organism-based; conditions: Human immunodeficiency virus 1, HOS; how it was run: as §1
# [19] = test system: Human immunodeficiency virus 1; assay: Ratio of EC50 for raltegravir-resistant HIV-1 harboring integrase N155H mutant infected in human HOS cells to EC50 for HIV-1 harboring integrase wild type integrase infected in human HOS cells; assay type: functional
# [20] = test system: Human immunodeficiency virus 1; assay: Antiviral activity against HIV-1 harboring wild type integrase infected in human HOS cells pretreated with compound for 3 hrs by single-round HIV-1 infectivity assay in presence of 15% fetal bovine serum; assay type: functional, organism-based; conditions: Human immunodeficiency virus 1, HOS; how it was run: as §1
# [21] = molecular target: Human immunodeficiency virus type 1 reverse transcriptase (Human immunodeficiency virus 1) (UniProt Q72547); assay: Inhibition of HIV-1 RNase H activity of reverse transcriptase assessed as full length RNA level at 10 uM by agarose gel electrophoresis
# T1 sequence (Q7ZJM1 whole entry): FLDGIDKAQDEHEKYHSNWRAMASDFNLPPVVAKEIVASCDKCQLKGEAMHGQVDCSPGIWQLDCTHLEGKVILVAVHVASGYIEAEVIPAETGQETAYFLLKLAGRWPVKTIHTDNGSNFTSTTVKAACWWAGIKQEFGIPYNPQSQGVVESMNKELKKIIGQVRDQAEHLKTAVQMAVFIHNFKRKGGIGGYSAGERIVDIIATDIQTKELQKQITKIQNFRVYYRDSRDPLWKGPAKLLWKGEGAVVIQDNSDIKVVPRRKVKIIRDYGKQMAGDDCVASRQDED
smiles,measurement,setting,value
COC(=O)CNc1c(C(=O)NCc2ccc(F)cc2F)c(=O)n(O)c2ncccc12,EC50,[1],3 nM
same,EC50,[2],3.8 nM
same,inhibition,[3],Active
same,Retention_time,[4],28.4 min
same,Ratio EC50,[5],1
same,Ratio EC50,[6],11
same,Ratio EC50,[7],7
same,inhibition,[8],Active
same,EC50,[9],4.6 nM
same,IC50,[10],21 nM
same,EC50,[11],41 nM
same,EC50,[12],3.8 nM
same,EC50,[13],36 nM
same,selectivity ratio,[14],> 65800
same,IC50,[15],710 nM
same,CC50,HOS,> 250000 nM
same,Ratio EC50,[16],9
same,EC50,[17],19 nM
same,EC50,[18],26 nM
same,Ratio EC50,[19],5
same,EC50,[20],3 nM
same,inhibition,[21],inactive
